Data from ChEMBL document CHEMBL1155416, “Ethacrynic acid analogues lacking the alpha,beta-unsaturated carbonyl unit--potential anti-metastatic drugs” (2010).
Activity calls are given as the source filed them. The calls are words filed in the database; no cut-off is given here.

Key:
Type in all cases: functional
MCF7/AZ = assay: (§1) Antimigration against human MCF7/AZ cells at 10 to 25 uM after 24 hrs by wound healing assay
How it was run: (§2)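 Confluent MCF-7/AZ monolayers were washed twice with PBS and scratched to leave a gap of about 1500 μm, then imaged. Medium with or without compound was added, at concentrations chosen from the 24 h MTT assay. After 24 h of migration the wound was imaged again and compared with the first image. Migration was expressed as migratory velocity (μm/h).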

[1] = Cytotoxicity against human MCF7/AZ cells assessed as reduction of cell viability after 24 hrs by MTT assay
How it was run: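 MCF-7/AZ cells were seeded at 1.5 × 10^4 cells/well in medium with 5% FBS and penicillin/streptomycin, then grown 24 h at 37 C under 5% CO2. They were exposed 24 h to eight concentrations (1, 5, 10, 20, 40, 60, 80, 100 μM). Part of the medium was removed before adding MTT, and OD was read. Mean OD came from three independent experiments. OD80/IC20 (20% viability loss) was read from the graphs.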

[2] = as §1; how it was run: as §2

Row | Structure (SMILES) | inhibition (MCF7/AZ) | IC20 [1] | inhibition (INH) [2]
1 | CCC(=O)c1ccc(OCC(=O)O)cc1C | inactive | 10 µM | –
2 | C=C(CC)C(=O)c1ccc(OCC(=O)O)c(Cl)c1Cl [ETHACRYNIC ACID] | inactive | > 100 µM | –
3 | CCC(=O)c1ccc(OCC(=O)O)c(C)c1 | inactive | 20 µM | –
4 | CCC(=O)c1cc(OC)c(OCC(=O)O)c(OC)c1 | – | > 100 µM | 52%
5 | CCC(=O)c1ccc(OCC(=O)O)cc1 | inactive | 25 µM | –
6 | CCC(=O)c1ccc(OCC(=O)O)c(OC)c1 | – | > 100 µM | 38%
7 | CCC(=O)c1ccc(OCC(=O)O)cc1OC | – | > 100 µM | 29%
